{"source": "ChEMBL document CHEMBL5649170", "about": "“Sustained microglial depletion with CSF1R inhibitor impairs parenchymal plaque development in an Alzheimer's disease model” (Nat Commun, 2019)", "key": {"[1]": {"molecular_target": "T1, Macrophage colony-stimulating factor 1 receptor (Mus musculus) (UniProt P09581)", "T1 sequence (whole entry)": "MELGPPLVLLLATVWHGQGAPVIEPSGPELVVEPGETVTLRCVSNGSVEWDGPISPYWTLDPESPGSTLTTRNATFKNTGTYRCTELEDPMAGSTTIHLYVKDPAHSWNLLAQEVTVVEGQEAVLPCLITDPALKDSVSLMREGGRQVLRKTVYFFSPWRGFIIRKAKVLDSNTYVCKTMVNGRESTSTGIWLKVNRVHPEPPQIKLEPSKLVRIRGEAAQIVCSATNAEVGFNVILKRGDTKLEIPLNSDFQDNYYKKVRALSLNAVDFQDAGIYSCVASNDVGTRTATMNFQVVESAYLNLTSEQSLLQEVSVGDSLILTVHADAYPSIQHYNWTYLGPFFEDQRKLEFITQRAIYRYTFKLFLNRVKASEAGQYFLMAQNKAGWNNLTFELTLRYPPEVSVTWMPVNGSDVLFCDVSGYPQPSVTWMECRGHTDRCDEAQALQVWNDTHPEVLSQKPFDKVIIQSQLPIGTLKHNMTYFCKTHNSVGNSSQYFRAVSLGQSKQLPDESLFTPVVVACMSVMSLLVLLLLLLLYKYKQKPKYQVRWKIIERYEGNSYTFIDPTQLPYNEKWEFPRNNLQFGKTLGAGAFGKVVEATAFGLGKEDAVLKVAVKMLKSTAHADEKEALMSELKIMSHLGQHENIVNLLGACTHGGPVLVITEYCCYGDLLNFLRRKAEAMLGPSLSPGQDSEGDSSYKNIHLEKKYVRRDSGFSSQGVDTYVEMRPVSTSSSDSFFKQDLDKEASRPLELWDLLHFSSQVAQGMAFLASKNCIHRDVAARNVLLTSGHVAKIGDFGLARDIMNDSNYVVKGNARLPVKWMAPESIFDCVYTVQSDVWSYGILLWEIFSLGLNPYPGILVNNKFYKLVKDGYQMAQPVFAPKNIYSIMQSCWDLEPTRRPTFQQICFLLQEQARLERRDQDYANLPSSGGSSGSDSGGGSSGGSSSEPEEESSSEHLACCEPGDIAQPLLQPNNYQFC", "test": "In vivo inhibition of CSF1R in wildtype mouse assessed as iron reactivity by measuring hemosiderin intensity of prussian blue staining in thalamus at 1200 ppm administered as rodent chow starting from 1.5 months and measured after 4 months by confocal microscopic analysis (reference value: 0.1 to 2.451 a.u.)", "type": "functional", "conditions": "route po, time 2.5 months", "summary_of_the_method": "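Wild-type or 5xFAD mice fed PLX5622 (1200 ppm) in AIN-76A chow from 1.5 months of age, examined in 4- and 7-month-old cohorts. Brain sections stained with a Prussian blue kit per kit instructions to detect iron deposits (microbleeds).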"}, "[2]": {"molecular_target": "Testis-specific serine/threonine-protein kinase 1 (Homo sapiens, UniProt Q9BXA7)", "sequence (Q9BXA7 whole entry)": "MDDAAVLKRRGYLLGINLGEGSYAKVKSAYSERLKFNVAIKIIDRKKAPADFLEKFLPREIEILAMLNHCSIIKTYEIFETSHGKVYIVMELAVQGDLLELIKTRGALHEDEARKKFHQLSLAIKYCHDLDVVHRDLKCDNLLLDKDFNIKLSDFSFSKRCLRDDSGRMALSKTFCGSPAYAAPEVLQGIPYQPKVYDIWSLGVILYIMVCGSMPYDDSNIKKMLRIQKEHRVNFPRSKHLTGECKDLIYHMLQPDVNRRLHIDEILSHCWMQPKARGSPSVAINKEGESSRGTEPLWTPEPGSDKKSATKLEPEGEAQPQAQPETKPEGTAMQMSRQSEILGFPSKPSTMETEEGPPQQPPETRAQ", "test": "Inhibition of STK22D (unknown origin)"}, "[3]": {"molecular_target": "Tyrosine-protein kinase Lyn (Homo sapiens, UniProt P07948)", "sequence (P07948 whole entry)": "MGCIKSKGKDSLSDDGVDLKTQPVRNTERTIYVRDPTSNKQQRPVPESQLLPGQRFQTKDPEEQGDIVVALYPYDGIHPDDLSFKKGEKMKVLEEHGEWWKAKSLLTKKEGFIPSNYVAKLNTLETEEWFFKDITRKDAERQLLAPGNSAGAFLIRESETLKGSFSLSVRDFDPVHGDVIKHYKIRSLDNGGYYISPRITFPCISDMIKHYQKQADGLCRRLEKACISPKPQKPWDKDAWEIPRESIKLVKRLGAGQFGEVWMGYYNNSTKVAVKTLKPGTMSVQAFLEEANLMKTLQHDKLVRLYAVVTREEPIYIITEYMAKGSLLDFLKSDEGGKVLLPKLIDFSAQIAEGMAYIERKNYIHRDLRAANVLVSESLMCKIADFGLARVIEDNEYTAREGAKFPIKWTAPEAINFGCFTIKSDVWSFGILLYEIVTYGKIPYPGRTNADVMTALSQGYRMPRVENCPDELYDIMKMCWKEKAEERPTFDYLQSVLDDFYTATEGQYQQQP", "test": "Inhibition of LYN_B (unknown origin)"}, "[4]": {"molecular_target": "Proto-oncogene tyrosine-protein kinase receptor Ret (Homo sapiens, UniProt P07949)", "sequence (P07949 whole entry)": "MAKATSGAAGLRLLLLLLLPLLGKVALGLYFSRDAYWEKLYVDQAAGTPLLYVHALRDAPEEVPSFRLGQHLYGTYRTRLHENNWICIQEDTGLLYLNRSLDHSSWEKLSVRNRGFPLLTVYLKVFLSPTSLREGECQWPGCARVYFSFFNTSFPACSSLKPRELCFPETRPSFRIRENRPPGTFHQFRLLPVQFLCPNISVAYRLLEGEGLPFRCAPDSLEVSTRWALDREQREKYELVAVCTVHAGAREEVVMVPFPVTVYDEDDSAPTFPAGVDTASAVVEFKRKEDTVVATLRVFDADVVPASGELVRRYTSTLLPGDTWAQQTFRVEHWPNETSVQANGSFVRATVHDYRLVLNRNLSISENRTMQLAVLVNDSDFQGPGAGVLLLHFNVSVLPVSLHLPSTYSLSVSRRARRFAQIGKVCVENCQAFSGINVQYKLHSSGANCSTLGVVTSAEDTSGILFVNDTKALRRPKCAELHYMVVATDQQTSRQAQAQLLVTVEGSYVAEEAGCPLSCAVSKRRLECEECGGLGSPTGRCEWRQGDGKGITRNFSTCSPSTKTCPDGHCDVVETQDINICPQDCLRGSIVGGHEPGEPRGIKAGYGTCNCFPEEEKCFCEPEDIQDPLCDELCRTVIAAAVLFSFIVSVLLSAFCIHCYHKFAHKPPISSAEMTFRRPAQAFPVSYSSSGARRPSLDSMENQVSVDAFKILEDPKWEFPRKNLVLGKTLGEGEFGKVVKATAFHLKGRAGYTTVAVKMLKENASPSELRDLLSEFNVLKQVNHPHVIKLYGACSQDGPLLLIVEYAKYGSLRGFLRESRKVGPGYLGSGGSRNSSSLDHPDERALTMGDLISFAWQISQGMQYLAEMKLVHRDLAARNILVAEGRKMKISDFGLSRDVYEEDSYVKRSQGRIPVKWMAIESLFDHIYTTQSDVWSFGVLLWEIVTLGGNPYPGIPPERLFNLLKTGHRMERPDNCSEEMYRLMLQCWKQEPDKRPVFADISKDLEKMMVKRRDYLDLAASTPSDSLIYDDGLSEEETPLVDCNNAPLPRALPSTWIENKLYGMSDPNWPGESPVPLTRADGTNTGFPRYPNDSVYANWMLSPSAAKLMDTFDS", "test": "Inhibition of RET (unknown origin)"}, "Mus musculus [5]": {"tested_on": "Mus musculus", "test": "Antialzheimer activity in 5XFAD mouse assessed as time spent in perimeter zone at 1200 ppm administered as rodent chow for 10 to 24 weeks by Open field test (reference value: 169.1 to 285.1 sec)", "type": "functional", "conditions": "route po, time 10-24 weeks"}, "Mus musculus [6]": {"tested_on": "Mus musculus", "test": "Antialzheimer activity in 5XFAD mouse assessed as time in platform zone at 1200 ppm administered as rodent chow for 10 to 24 weeks by Morris water maze test (reference value: 0 to 27 sec)", "type": "functional", "conditions": "route po, time 10-24 weeks", "summary_of_the_method": "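Morris water maze: a circular pool was filled with opaque water (white paint added), and mice were given four trials per acquisition day. Twenty-four hours after the last acquisition day, the platform was removed for a 60 s probe trial. Mice had been on 1200 ppm PLX5622 or control chow for 10 or 24 weeks from 1.5 months of age.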"}, "[7]": {"molecular_target": "Death-associated protein kinase 3 (Homo sapiens, UniProt O43293)", "sequence (O43293 whole entry)": "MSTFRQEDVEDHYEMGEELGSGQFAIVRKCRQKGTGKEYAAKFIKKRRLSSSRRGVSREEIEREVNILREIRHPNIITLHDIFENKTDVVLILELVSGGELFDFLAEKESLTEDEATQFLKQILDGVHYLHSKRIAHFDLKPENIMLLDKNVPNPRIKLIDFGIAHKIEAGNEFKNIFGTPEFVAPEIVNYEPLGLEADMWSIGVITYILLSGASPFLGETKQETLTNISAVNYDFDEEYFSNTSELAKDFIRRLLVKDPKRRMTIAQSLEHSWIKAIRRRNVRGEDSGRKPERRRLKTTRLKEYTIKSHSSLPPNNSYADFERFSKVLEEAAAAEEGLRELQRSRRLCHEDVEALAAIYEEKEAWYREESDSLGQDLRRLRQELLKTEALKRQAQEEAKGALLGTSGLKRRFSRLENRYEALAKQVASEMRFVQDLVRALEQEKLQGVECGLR", "test": "Inhibition of DAPK3 (unknown origin)"}, "[8]": {"molecular_target": "Calcium/calmodulin-dependent protein kinase type II subunit alpha (Homo sapiens, UniProt Q9UQM7)", "sequence (Q9UQM7 whole entry)": "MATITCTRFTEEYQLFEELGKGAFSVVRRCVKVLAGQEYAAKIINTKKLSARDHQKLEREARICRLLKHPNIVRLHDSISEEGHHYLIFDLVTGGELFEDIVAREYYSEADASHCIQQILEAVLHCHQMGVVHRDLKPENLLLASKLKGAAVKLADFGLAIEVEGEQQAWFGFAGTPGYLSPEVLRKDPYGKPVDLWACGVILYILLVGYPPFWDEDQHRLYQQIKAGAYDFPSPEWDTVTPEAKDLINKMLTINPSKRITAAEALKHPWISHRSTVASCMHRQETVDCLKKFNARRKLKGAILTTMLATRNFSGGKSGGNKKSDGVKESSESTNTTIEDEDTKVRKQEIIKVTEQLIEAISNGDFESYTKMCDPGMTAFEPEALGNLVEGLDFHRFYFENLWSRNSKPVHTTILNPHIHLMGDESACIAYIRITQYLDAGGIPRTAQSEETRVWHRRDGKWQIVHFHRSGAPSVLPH", "test": "Inhibition of CAMK2A (unknown origin)"}, "[9]": {"molecular_target": "T1, Macrophage colony-stimulating factor 1 receptor (Mus musculus)", "test": "In vivo inhibition of CSF1R in wildtype mouse assessed as number of Iba1 positive cells per FOV in […] cortex at 1200 ppm administered as rodent chow starting from 1.5 months to 4 months followed by compound removal and measured after 1 months by immunolabelling based confocal microscopic analysis (reference value: 193 to 236)", "type": "functional", "conditions": "route po, time 2.5 months"}, "[10]": {"test": "Toxicity in wildtype mouse assessed as number of entries to center zone at 1200 ppm administered as rodent chow for 10 to 24 weeks by Open field test (reference value: 19 to 63)", "conditions": "in vivo, po, time 10-24 weeks"}, "Mus musculus [11]": {"tested_on": "Mus musculus", "test": "Antialzheimer activity in 5XFAD mouse assessed as percent change in claudin-5 intensity of Thio-S negative retro spinal cortex at 1200 ppm administered as rodent chow starting from 1.5 months and measured after 4 months by immunolabeling analysis relative to control", "type": "functional", "conditions": "route po, time 2.5 months, 1825 h"}, "[12]": {"test": "AUC (0 to infinity) in monkey at 1.35 mg/kg, iv administered as single dose", "type": "ADME, organism-based, Macaca mulatta", "conditions": "rhesus monkey, in vivo"}, "[13]": {"test": "Volume of distribution at steady state in female rat at 1.13 mg/kg, iv administered as single dose", "type": "ADME, organism-based", "conditions": "in vivo, read-out: Vdss"}, "Mus musculus [14]": {"tested_on": "Mus musculus", "test": "Antialzheimer activity in 5XFAD mouse assessed as amyloidbeta42 level in detergent insoluble thalamus fraction measured per microgram protein at 1200 ppm administered as rodent chow starting from 1.5 months and measured after 4 months by ELISA (reference value: 181082 to 7435203 pg)", "type": "functional", "conditions": "route po, time 2.5 months, 1825 h", "summary_of_the_method": "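PLX5622 at 1200 ppm in chow given to 5xFAD mice from 1.5 months to 4 or 7 months of age; cortex and thalamus homogenized in TPER (detergent-soluble), pellets re-homogenized in 70% formic acid and spun 100,000 g, 1 h, 4 °C (insoluble); protein by Bradford/Lowry; Aβ species measured by Meso Scale electrochemiluminescence immunoassay, normalized to protein; n = 7–8 per group at 7 months.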"}, "[15]": {"test": "Toxicity in wildtype mouse assessed as proportion of time spent freezing at 1200 ppm administered as rodent chow for 10 to 24 weeks by […] (reference value: 0.10 to 0.53)", "conditions": "in vivo, po, time 10-24 weeks"}, "[16]": {"molecular_target": "Serine/threonine-protein kinase Chk1 (Homo sapiens, UniProt O14757)", "sequence (O14757 whole entry)": "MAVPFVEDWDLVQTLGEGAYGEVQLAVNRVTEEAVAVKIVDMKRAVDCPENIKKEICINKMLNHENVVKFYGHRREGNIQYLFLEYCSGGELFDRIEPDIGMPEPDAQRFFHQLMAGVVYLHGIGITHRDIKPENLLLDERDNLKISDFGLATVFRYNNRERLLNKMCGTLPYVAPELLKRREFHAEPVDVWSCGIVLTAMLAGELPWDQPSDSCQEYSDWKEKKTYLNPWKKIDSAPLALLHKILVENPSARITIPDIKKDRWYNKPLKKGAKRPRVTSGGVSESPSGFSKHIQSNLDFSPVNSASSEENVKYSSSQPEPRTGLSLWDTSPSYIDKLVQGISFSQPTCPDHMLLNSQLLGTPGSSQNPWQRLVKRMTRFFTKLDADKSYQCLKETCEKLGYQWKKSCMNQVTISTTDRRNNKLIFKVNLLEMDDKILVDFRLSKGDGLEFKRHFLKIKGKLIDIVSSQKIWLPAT", "test": "Inhibition of CHEK1 (unknown origin)"}, "[17]": {"test": "Effect on ccl6 gene expression in 5XFAD mouse thalamus at 1200 ppm administered as rodent chow starting from 1.5 months and measured after 7 months by RNA-Seq analysis (reference value: 3.667 to 7.093 RPKM)", "type": "functional", "conditions": "route po, time 5.5 months, 4015 h"}, "Mus musculus [18]": {"tested_on": "Mus musculus", "test": "Antialzheimer activity in 5XFAD mouse assessed as average plaque volume in […] cortex at 75 ppm administered as rodent chow starting from 1.5 months and measured after 5 months by immunolabeling based confocal microscopic analysis (reference value: 789.31 to 1314.37 microm3)", "type": "functional", "conditions": "route po, time 3.5 months, 2555 h", "summary_of_the_method": "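5xFAD mice fed PLX3397 at 75 ppm in AIN-76A chow from 1.5 to 5 months of age; retrosplenial and somatosensory cortex sections stained with Thio-S and immunolabeled for IBA1; confocal imaging, IBA1+ cells and plaques quantified per region; two-tailed independent t-test, n = 4–5 per group, mean ± SEM.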"}}, "data": [{"smiles": "COc1ncc(F)cc1CNc1ccc(Cc2c[nH]c3ncc(C)cc23)c(F)n1", "note": "[PLX-5622]", "values": [{"measurement": "Flu intensity", "setting": "[1]", "value": 0.273, "unit": "a.u."}, {"measurement": "IC50", "setting": "[2]", "value": "> 1000", "unit": "nM"}, {"measurement": "IC50", "setting": "[3]", "value": "> 1000", "unit": "nM"}, {"measurement": "IC50", "setting": "[4]", "value": "> 1000", "unit": "nM"}, {"measurement": "Time", "setting": "Mus musculus [5]", "value": 201.4, "unit": "s"}, {"measurement": "Time", "setting": "Mus musculus [6]", "value": 0, "unit": "s"}, {"measurement": "IC50", "setting": "[7]", "value": "> 1000", "unit": "nM"}, {"measurement": "IC50", "setting": "[8]", "value": "> 1000", "unit": "nM"}, {"measurement": "Activity", "setting": "[9]", "value": 51}, {"measurement": "Activity", "setting": "[10]", "value": 14}, {"measurement": "Activity", "setting": "Mus musculus [11]", "value": 70.238, "unit": "%"}, {"measurement": "AUC(0-inf)", "setting": "[12]", "value": 2100, "unit": "ng·h/mL"}, {"measurement": "Vd", "setting": "[13]", "value": 1, "unit": "L/kg"}, {"measurement": "Activity", "setting": "Mus musculus [14]", "value": 117968.4, "unit": "pg"}, {"measurement": "Activity", "setting": "[15]", "value": 0.13}, {"measurement": "IC50", "setting": "[16]", "value": "> 1000", "unit": "nM"}, {"measurement": "Activity", "setting": "[17]", "value": 0, "unit": "RPKM"}]}, {"smiles": "FC(F)(F)c1ccc(CNc2ccc(Cc3c[nH]c4ncc(Cl)cc34)cn2)cn1", "note": "[PEXIDARTINIB]", "values": [{"measurement": "Activity", "setting": "Mus musculus [18]", "value": 688.11, "unit": "um3"}]}]}
